The source made the active and inactive calls. The calls are words filed in the database; no cut-off is given here.
Columns and labels:
Type in all cases: functional, cell-based
[1] = (§1) Cytotoxicity against human 518A2 cells assessed as cell survival after 96 hrs by SRB assay; conditions: 518A2, 96 h
Summary of the method: (§2)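 Monolayers kept in RPMI 1640 with 10 % heat-inactivated FBS and penicillin/streptomycin, 37 °C, 5 % CO2. Exponentially growing cells seeded day 0 at densities avoiding confluence. After 24 h, serial dilutions 0-100 µM for 96 h, DMSO or DMF ≤0.5 % final. Fixed with 10 % TCA at 4 °C, stained 0.4 % SRB ~20 min, washed with 1 % acetic acid, dye dissolved in 10 mM Tris base, A570 read. Survival taken relative to untreated controls. EC50 fitted by two-parameter Hill equation, mean of three independent experiments each run in triplicate.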

8505C = assay: Cytotoxicity against human 8505C cells assessed as cell survival after 96 hrs by SRB assay; summary of the method: as §2
A549 = assay: Cytotoxicity against human A549 cells assessed as cell survival after 96 hrs by SRB assay; conditions: for EC50: A549, 96 h; summary of the method: as §2
HT-29 = assay: Cytotoxicity against human HT-29 cells assessed as cell survival after 96 hrs by SRB assay; conditions: for EC50: HT-29, 96 h; summary of the method: as §2
MCF7 [2] = assay: Cytotoxicity against human MCF7 cells assessed as cell survival after 96 hrs by SRB assay; conditions: for EC50: MCF7, 96 h; summary of the method: as §2
518A2 = assay: as §1; summary of the method: as §2
MCF7 [3] = assay: Cytotoxicity against human MCF7 cells assessed as inhibition of cell proliferation after 3 days by radioactive thymidine incorporation assay; conditions: MCF7, 72 h

SMILES | EC50 [1] | EC50 (8505C) | EC50 (A549) | EC50 (HT-29) | EC50 (MCF7 [2]) | Activity (518A2) | Activity (8505C) | Activity (A549) | Activity (HT-29) | Activity (MCF7 [2]) | EC50 (MCF7 [3])
C[C@H]1[C@H](C)CC[C@]2(C(=O)O)CC[C@]3(C)C(=CC[C@@H]4[C@@]5(C)CC[C@H](O)C(C)(C)[C@@H]5CC[C@]43C)[C@H]12 [URSOLIC ACID] | 14.7 µM | 13.5 µM | 15.5 µM | 10.6 µM | 12.7 µM | – | – | – | – | – | –
CC1(C)CC[C@]2(C(=O)O)CC[C@]3(C)C(=CC[C@@H]4[C@@]5(C)CC[C@H](O)C(C)(C)[C@@H]5CC[C@]43C)[C@@H]2C1 [OLEANOLIC_ACID] | > 30 µM | > 30 µM | > 30 µM | > 30 µM | > 30 µM | – | – | – | – | – | –
C=C1C[C@]2(C)[C@H]3C(=O)C=C4[C@@H]5CC(C)(C)CC[C@]5(C(=O)OC)CC[C@@]4(C)[C@]3(C)CC[C@H]2C(C)(C)C1=O | 16.8 µM | 15.5 µM | 17.9 µM | – | – | – | – | – | – | – | –
C=C1C[C@]2(C)[C@H]3CC=C4[C@@H]5CC(C)(C)CC[C@]5(C(=O)OC)CC[C@@]4(C)[C@]3(C)CC[C@H]2C(C)(C)C1=O | > 30 µM | > 30 µM | > 30 µM | > 30 µM | > 30 µM | – | – | – | – | – | –
C=C1C[C@]2(C)[C@H]3CC=C4[C@@H]5[C@@H](C)[C@H](C)CC[C@]5(C(=O)OC)CC[C@@]4(C)[C@]3(C)CC[C@H]2C(C)(C)C1=O | 2.16 µM | 6.1 µM | 2.93 µM | 1.35 µM | 4.43 µM | – | – | – | – | – | –
C=C1C[C@]2(C)[C@H]3C(=O)C=C4[C@@H]5[C@@H](C)[C@H](C)CC[C@]5(C(=O)OC)CC[C@@]4(C)[C@]3(C)CC[C@H]2C(C)(C)C1=O | 1.51 µM | 1.62 µM | 1.57 µM | 3.16 µM | 4.68 µM | – | – | – | – | – | –
COC(=O)[C@]12CC[C@@H](C)[C@H](C)[C@H]1C1=CC[C@@H]3[C@@]4(C)CC[C@H](O)C(C)(C)[C@@H]4CC[C@@]3(C)[C@]1(C)CC2 [METHYL URSOLATE] | > 30 µM | – | – | > 30 µM | > 30 µM | – | – | – | – | – | –
COC(=O)[C@]12CC[C@@H](C)[C@H](C)[C@H]1C1=CC(=O)[C@@H]3[C@@]4(C)CC(Br)(Br)C(=O)C(C)(C)[C@@H]4CC[C@@]3(C)[C@]1(C)CC2 | – | – | – | – | – | Active | Active | Active | Active | Active | –
CC1(C)CC[C@]2(C(=O)O)CC[C@]3(C)[C@H](C(=O)C=C4[C@@]5(C)C=C(C#N)C(=O)C(C)(C)[C@@H]5CC[C@]43C)[C@@H]2C1 [BARDOXOLONE] | – | – | – | – | – | – | – | – | – | – | 0.16 µM
COC(=O)[C@]12CCC(C)(C)C[C@H]1C1=CC[C@@H]3[C@@]4(C)CC[C@H](O)C(C)(C)[C@@H]4CC[C@@]3(C)[C@]1(C)CC2 [METHYL OLEANOLATE] | > 30 µM | – | – | > 30 µM | > 30 µM | – | – | – | – | – | –
CC1(C)[C@@H](O)CC[C@]2(C)[C@H]3C(=O)C=C4[C@@H]5C[C@@](C)(C(=O)O)CC[C@]5(C)CC[C@@]4(C)[C@]3(C)CC[C@@H]12 [ENOXOLONE] | 83.9 µM | 86.5 µM | 82.8 µM | 80.1 µM | 84.7 µM | – | – | – | – | – | –
COC(=O)[C@]12CC[C@@H](C)[C@H](C)[C@H]1C1=CC[C@@H]3[C@@]4(C)C[C@H](C)C(=O)C(C)(C)[C@@H]4CC[C@@]3(C)[C@]1(C)CC2 | – | – | – | – | – | inactive | inactive | inactive | inactive | inactive | –
COC(=O)[C@]12CCC(C)(C)C[C@H]1C1=CC(=O)[C@@H]3[C@@]4(C)CC(Br)(Br)C(=O)C(C)(C)[C@@H]4CC[C@@]3(C)[C@]1(C)CC2 | – | – | – | – | – | Active | Active | Active | Active | Active | –
CC(=O)[C@@H]1CC[C@]2(C(=O)O)CC[C@]3(C)[C@H](CC[C@@H]4[C@@]5(C)CC[C@H](O)C(C)(C)[C@@H]5CC[C@]43C)[C@@H]12 [PLATANIC ACID] | 1.5 µM | 1.57 µM | 1.54 µM | 1.69 µM | 1.55 µM | – | – | – | – | – | –
C=C1C[C@]2(C)[C@H]3C(=O)C=C4[C@@H]5C[C@@](C)(C(=O)OC)CC[C@]5(C)CC[C@@]4(C)[C@]3(C)CC[C@H]2C(C)(C)C1=O | > 30 µM | > 30 µM | > 30 µM | > 30 µM | 0.74 µM | – | – | – | – | – | –
C=C1C[C@]2(C)[C@H]3C(=O)C=C4[C@@H]5C[C@@](C)(C(=O)OC)CC[C@]5(C)CC[C@@]4(C)[C@]3(C)CC[C@H]2C(C)(C)[C@H]1O | – | – | – | – | – | inactive | inactive | inactive | inactive | inactive | –
COC(=O)[C@@]1(C)CC[C@]2(C)CC[C@]3(C)C(=CC(=O)[C@@H]4[C@@]5(C)CC[C@H](O)C(C)(C)[C@@H]5CC[C@]43C)[C@@H]2C1 | > 30 µM | > 30 µM | > 30 µM | > 30 µM | > 30 µM | – | – | – | – | – | –
COC(=O)[C@]12CC[C@@H](C)[C@H](C)[C@H]1C1=CC(=O)[C@@H]3[C@@]4(C)CCC(=O)C(C)(C)[C@@H]4CC[C@@]3(C)[C@]1(C)CC2 | 3.71 µM | 4.32 µM | 3.83 µM | 3.71 µM | 4.24 µM | – | – | – | – | – | –
COC(=O)[C@]12CCC(C)(C)C[C@H]1C1=CC(=O)[C@@H]3[C@@]4(C)CC[C@H](O)C(C)(C)[C@@H]4CC[C@@]3(C)[C@]1(C)CC2 | > 30 µM | – | – | 27.6 µM | 28.7 µM | – | – | – | – | – | –
COC(=O)[C@]12CC[C@@H](C)[C@H](C)[C@H]1C1=CC(=O)[C@@H]3[C@@]4(C)CC[C@H](O)C(C)(C)[C@@H]4CC[C@@]3(C)[C@]1(C)CC2 | > 30 µM | – | – | > 30 µM | > 30 µM | – | – | – | – | – | –
COC(=O)[C@@]1(C)CC[C@]2(C)CC[C@]3(C)C(=CC(=O)[C@@H]4[C@@]5(C)CCC(=O)C(C)(C)[C@@H]5CC[C@]43C)[C@@H]2C1 | > 30 µM | 20.5 µM | 26.1 µM | 26.7 µM | 16.7 µM | – | – | – | – | – | –
COC(=O)[C@]12CCC(C)(C)C[C@H]1C1=CC(=O)[C@@H]3[C@@]4(C)CCC(=O)C(C)(C)[C@@H]4CC[C@@]3(C)[C@]1(C)CC2 | – | – | – | – | > 30 µM | – | – | – | – | – | –
COC(=O)[C@]12CC[C@@H](C)[C@H](C)[C@H]1C1=CC[C@@H]3[C@@]4(C)CC(Br)(Br)C(=O)C(C)(C)[C@@H]4CC[C@@]3(C)[C@]1(C)CC2 | – | – | – | – | – | Active | Active | Active | Active | Active | –
